According to the array DNA melting data of Ke et al. (doi:10.1101/2024.01.08.574731):

Columns and labels:
[1] = melting temperature; fluorescence melt of hairpins on a sequencing array, two-state fit, raised by 9.35 °C to match UV melts; details: sodium 0.088 M
How it was run: (§1)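 In 50 mM Na-HEPES pH 8.0 containing 25 mM NaCl, hairpins from the library on a sequenced MiSeq flow cell were imaged for Cy3 fluorescence at 2.5 °C steps up to 60 °C, with Cy3 and quencher oligos annealed. After normalisation to pre-quench Cy3 and to control constructs, two-state fits with bootstrapping gave melting temperature and folding enthalpy. Four replicates were combined by inverse-variance weighting, and fitted temperatures were shifted up by 9.35 °C to match UV melts.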

[2] = folding enthalpy; higher = less favourable; fluorescence melt of hairpins on a sequencing array, two-state fit; details: sodium 0.088 M
How it was run: as §1

Sequence | Tm [1] | folding enthalpy [2]
GATGTGGGAAACCATGTC ((..(((....)))..)) | 34.9 °C | -32.6 kcal/mol
GATGTTCCGAAAGGAATC (((..(((....)))))) | 32.4 °C | -13.2 kcal/mol
GATGTTGCGAAAGCAATC (((..(((....)))))) | 32.7 °C | -10.9 kcal/mol
GATTAACGAAAGTTATC (((.(((....)))))) | 31.3 °C | -13.2 kcal/mol
GATTACCCGAAAGGGATC (((..(((....)))))) | 26.3 °C | -12.1 kcal/mol
GATTACCGAAAGGTCATC (((.(((....))).))) | 38.2 °C | -28.8 kcal/mol
GATTACGAAAGTAAAATC ((((((....)))..))) | 28.5 °C | -17.6 kcal/mol
GATTACGAAAGTAGATC ((((((....))).))) | 29 °C | -19 kcal/mol
GATTAGGGAAACTTAATC (((((.(....).))))) | 29.1 °C | -17.3 kcal/mol
GATTATGCGAAAGCAATC (((..(((....)))))) | 23.4 °C | -9.91 kcal/mol
GATTCCCCGAAAGGGATC (((..(((....)))))) | 29.2 °C | -12.2 kcal/mol
GATTCCGAAAGGAGAATC ((((((....)))..))) | 32.7 °C | -17.4 kcal/mol
GATTCCGAAAGGAGCATC ((((((....)))..))) | 27.3 °C | -11.6 kcal/mol
GATTCCGGAAACGAAATC ((((.((....)).)))) | 34.3 °C | -31.6 kcal/mol
GATTCGAAAGAATC (((((....))))) | 51.5 °C | -29.7 kcal/mol
GATTCGGAAACGAATC ((((((....)))))) | 58.6 °C | -32.2 kcal/mol
GATTCTGGAAACAGAACC (.(((((....))))).) | 33.6 °C | -17.6 kcal/mol
GATTCTGGAAACAGAATC (((((((....))))))) | 55 °C | -43.9 kcal/mol
GATTGAGGAAACTCAATC (((((((....))))))) | 53.6 °C | -52.3 kcal/mol
GATTGCCGAAAGGCTATC (((.(((....))).))) | 51.4 °C | -19.1 kcal/mol
GATTGCGAAAGCAACATC ((((((....)))..))) | 28.5 °C | -9.24 kcal/mol
GATTGCGAAAGCAGTATC ((((((....)))..))) | 32.1 °C | -10.9 kcal/mol
GATTGCGAAAGCATAATC ((((((....)))..))) | 33.1 °C | -12.8 kcal/mol

Sequence | Tm [1] | folding enthalpy [2]
GATTGCGAAAGCATGATC ((((((....)))..))) | 36.3 °C | -11.6 kcal/mol
GATTGGCCGAAAGGCATC (((..(((....)))))) | 28.5 °C | -9.53 kcal/mol
GATTGGCGAAAGCCGATC (((.(((....))).))) | 56.8 °C | -25.8 kcal/mol
GATTGGGGAAACCCGATC (((.(((....))).))) | 48.8 °C | -35 kcal/mol
GATTGGGGAAACCTAATC ((((.((....)).)))) | 37.5 °C | -29.3 kcal/mol
GATTGTACGAAAGTAATC (((..(((....)))))) | 28.1 °C | -18.7 kcal/mol
GATTGTGCGAAAGCAATC (((..(((....)))))) | 34 °C | -12.8 kcal/mol
GATTGTGGAAACACAGTC ((.((((....)))).)) | 42.6 °C | -26.4 kcal/mol
GATTTAGGAAACTAGATC (((.(((....))).))) | 28.3 °C | -27.5 kcal/mol
GATTTCCGAAAGGAATC (((.(((....)))))) | 42.9 °C | -16.4 kcal/mol
GATTTCCGAAAGGATATC (((.(((....))).))) | 42 °C | -24.6 kcal/mol
GATTTCGGAAACGAAATC (((((((....))))))) | 58.1 °C | -41.2 kcal/mol
GATTTGCCGAAAGGCATC (((..(((....)))))) | 21.9 °C | -5.81 kcal/mol
GATTTGCGAAAGCACATC (((.(((....))).))) | 43.9 °C | -19.9 kcal/mol
GATTTGGGAAACCAAACC (.(((((....))))).) | 34 °C | -19.4 kcal/mol
GATTTGGGAAACCGAATC ((((.((....)).)))) | 44.5 °C | -31.1 kcal/mol
GATTTTGAAAAAAATC ((((((....)))))) | 40.7 °C | -23.7 kcal/mol
GATTTTGGAAACAAGATC (((.(((....))).))) | 33.6 °C | -22.4 kcal/mol
GCAAAAACGAAAGTTTGC (((..(((....)))))) | 43.2 °C | -26 kcal/mol
GCAAAACGAAAGTTTGC (((.(((....)))))) | 50.8 °C | -30.6 kcal/mol
GCAAAAGCGAAAGCTTGC (((..(((....)))))) | 51.4 °C | -18.3 kcal/mol
GCAAAAGGAAACCTTTGC (((((.(....).))))) | 39.6 °C | -30.4 kcal/mol
GCAAAAGGAAACTCTTGC ((((.((....)).)))) | 27.4 °C | -10.8 kcal/mol

Sequence | Tm [1] | folding enthalpy [2]
GCAAAAGGAAACTTTCGC ((.((((....)))).)) | 31.8 °C | -20.5 kcal/mol
GCAAAAGGAAACTTTTGC (((((((....))))))) | 56.5 °C | -45 kcal/mol
GCAAACGAAAGTTACTGC ((((((....)))..))) | 27.3 °C | -13.3 kcal/mol
GCAAACGAAAGTTATTGC ((((((....)))..))) | 31.7 °C | -18.5 kcal/mol
GCAAAGAAATTTGC (((((....))))) | 38.9 °C | -19.4 kcal/mol
GCAAAGACGAAAGTCTGC (((..(((....)))))) | 50.2 °C | -15.7 kcal/mol
GCAAAGCGAAAGCATAGC ((.(.((....)).).)) | 33.4 °C | -9.41 kcal/mol
GCAAAGCGAAAGCATCGC ((.(.((....)).).)) | 35.4 °C | -10.8 kcal/mol
GCAAAGCGAAAGCTCCGC ((..(((....)))..)) | 29 °C | -11.4 kcal/mol
GCAAAGCGAAAGCTCTGC (((.(((....))).))) | 47 °C | -31.1 kcal/mol
GCAAAGCGAAAGCTGTGC (((.(((....))).))) | 54.4 °C | -41.6 kcal/mol
GCAAAGCGAAAGCTTGGC ((.((((....)))).)) | 62.9 °C | -38.7 kcal/mol
GCAAAGGCGAAAGCCTGC (((..(((....)))))) | 54.6 °C | -14.9 kcal/mol
GCAAAGGGAAACTTTTGC (((((.(....).))))) | 41 °C | -26.8 kcal/mol
GCAAATCGAAAGATGTGC (((.(((....))).))) | 48.8 °C | -28.3 kcal/mol
GCAACACGAAAGTGTGC (((.(((....)))))) | 60.2 °C | -19 kcal/mol
GCAACAGAAATGTTGC ((((((....)))))) | 56.6 °C | -40.1 kcal/mol
GCAACCGAAAGGTACTGC ((((((....)))..))) | 33.5 °C | -13.9 kcal/mol
GCAACCGAAAGGTATGC ((((((....))).))) | 50.3 °C | -26.4 kcal/mol
GCAACCGAAAGGTCATGC ((((((....)))..))) | 32.3 °C | -13 kcal/mol
GCAACCGAAAGGTCCTGC ((((((....)))..))) | 27.9 °C | -9.82 kcal/mol
GCAACCGAAAGGTGATGC ((((((....)))..))) | 43.2 °C | -18.5 kcal/mol
GCAACCGAAAGGTTGTGC ((((((....)))..))) | 65.7 °C | -20.5 kcal/mol

Sequence | Tm [1] | folding enthalpy [2]
GCAACCGGAAACGGCTGC (((.(((....))).))) | 53 °C | -40.9 kcal/mol
GCAACCGGAAACGGTTAC (.(((((....))))).) | 41.2 °C | -12.4 kcal/mol
GCAACGCGAAAGCAATGC (((..((....))..))) | 40.6 °C | -11.1 kcal/mol
GCAACGCGAAAGCAGTGC (((..((....))..))) | 52.1 °C | -13.3 kcal/mol
GCAACGCGAAAGCATAGC ((.(.((....)).).)) | 37.5 °C | -9.72 kcal/mol
GCAACGCGAAAGCATTGC ((((.((....)).)))) | 59.7 °C | -27.3 kcal/mol
GCAACGCGAAAGCGAAGC ((..(((....)))..)) | 44.9 °C | -12.9 kcal/mol
GCAACGCGAAAGCGCTGC (((.(((....))).))) | 57.8 °C | -37.9 kcal/mol
GCAACGCGAAAGCGGAGC ((..(((....)))..)) | 63.9 °C | -24.5 kcal/mol
GCAACGCGAAAGCGGCGC ((..(((....)))..)) | 66.7 °C | -26.6 kcal/mol
GCAACGCGAAAGCGTAGC ((.((((....)))).)) | 61.9 °C | -17.6 kcal/mol
GCAACGCGAAAGCTTTGC ((((.((....)).)))) | 55.5 °C | -27.4 kcal/mol
GCAACGGAAACGTTGC ((((((....)))))) | 68.3 °C | -32.6 kcal/mol
GCAACGGGAAACCGCTAC (.(.(((....))).).) | 28.3 °C | -9.4 kcal/mol
GCAACGGGAAACCGTCAC (..((((....))))..) | 27.1 °C | -11.2 kcal/mol
GCAACGGGAAACTGTTGC (((((.(....).))))) | 55.6 °C | -40.8 kcal/mol
GCAACTCGAAAGAGGTGC (((.(((....))).))) | 65.5 °C | -40.6 kcal/mol
GCAACTGGAAACAGTTAC (.(((((....))))).) | 36.3 °C | -14.5 kcal/mol
GCAAGACCGAAAGGTTGC (((..(((....)))))) | 48.2 °C | -22.6 kcal/mol
GCAAGACGAAAGTCTGC (((.(((....)))))) | 57.7 °C | -26.7 kcal/mol
GCAAGATCGAAAGATTGC (((..(((....)))))) | 38 °C | -21.3 kcal/mol
GCAAGCCGAAAGGCATGC (((.(((....))).))) | 64 °C | -24.9 kcal/mol
